These results are taken from ChEMBL document CHEMBL1687762, “Aerosol therapy with colistin methanesulfonate: a biopharmaceutical issue illustrated in rats” (Antimicrob Agents Chemother, 2010).

In data set [1] the test system is Rattus norvegicus. Briefly: Half life in Sprague-Dawley rat at 15 mg/kg administered via intratracheal nebulization. As to conditions: in vivo, inhaled_or_intranasal. Set-up: dose 15 mg/kg, route endotracheal. In kind it is ADME, organism-based. Summed up:
(§1)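 Male Sprague-Dawley rats (280–350 g) were fasted 12 h, with a femoral catheter implanted the day before. Under isoflurane, 100 µl of CMS at 50 mg/ml in 0.4% NaCl (15 mg/kg) was sprayed intratracheally with a MicroSprayer (n=5). Arterial plasma was sampled from 0 to 300 min. CMS (after sulfuric acid hydrolysis) and colistin were measured by LC-MS/MS. Noncompartmental analysis: trapezoidal AUC, terminal log-linear half-life.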

Data set [2] concerns Rattus norvegicus. Briefly: Cmax in Sprague-Dawley rat at 15 mg/kg administered via intratracheal nebulization. Format: ADME, organism-based. Also on record: dose 15 mg/kg, route endotracheal. As to conditions: in vivo, inhaled_or_intranasal. Summed up:
as §1

Data set [3] concerns Rattus norvegicus. Description: Volume of distribution at steady state in Sprague-Dawley rat at 15 mg/kg, iv. In kind it is ADME, organism-based. Also on record: dose 15 mg/kg, route intravenous. As to conditions: in vivo. A digest of the protocol:
(§2)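 CMS in 0.9% NaCl, 15 mg/kg, was given as an i.v. bolus through a femoral vein catheter to fasted male Sprague-Dawley rats (n=6). Arterial plasma was drawn at 0–180 min. CMS (measured as colistin after acid hydrolysis) and colistin were quantified by LC-MS/MS. Individual noncompartmental analysis; Vss = dose × AUMC / AUC².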

Data set [4] deals with Rattus norvegicus. Briefly: Half life in Sprague-Dawley rat at 15 mg/kg, iv. Format: ADME, organism-based. Set-up: dose 15 mg/kg, route intravenous. The following applies: in vivo. Summed up: as §2
In data set [5] the test system is Rattus norvegicus. Briefly: Half life in Sprague-Dawley rat assessed as Colistin level at 15 mg/kg, iv. The following applies: in vivo. Also on record: dose 15 mg/kg, route intravenous. Format: ADME, organism-based. A digest of the protocol: as §2
For data set [6], the system named is Rattus norvegicus. Description: AUC in Sprague-Dawley rat at 15 mg/kg administered via intratracheal nebulization. In kind it is ADME, organism-based, Plasma. Set-up: dose 15 mg/kg, route endotracheal. As to conditions: in vivo, inhaled_or_intranasal. Summed up:
as §1

Data set [7] has as its system Rattus norvegicus. Description: Bioavailability in Sprague-Dawley rat at 15 mg/kg administered via intratracheal nebulization. The following applies: in vivo, inhaled_or_intranasal. Format: ADME, organism-based. Summed up: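 CMS bioavailability after intratracheal nebulization in rats (15 mg/kg) was taken as the mean CMS plasma AUC after nebulization divided by the mean CMS AUC after i.v. dosing at the same dose. It is reported as an average value.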

The test system of data set [8] is Rattus norvegicus. Briefly: AUC in Sprague-Dawley rat assessed as Colistin level at 15 mg/kg, iv. In kind it is ADME, organism-based, Plasma. Also on record: dose 15 mg/kg, route intravenous. As to conditions: in vivo. A digest of the protocol:
as §2

Data set [9] relates to Rattus norvegicus. Description: Half life in Sprague-Dawley rat assessed as Colistin level at 15 mg/kg administered via intratracheal nebulization. In kind it is ADME, organism-based. Also on record: dose 15 mg/kg, route endotracheal. The following applies: in vivo, inhaled_or_intranasal. Summed up:
as §1

Data set [10] deals with Rattus norvegicus. Briefly: AUC in Sprague-Dawley rat at 15 mg/kg, iv. Also on record: dose 15 mg/kg, route intravenous. As to conditions: in vivo. In kind it is ADME, organism-based, Plasma. A digest of the protocol:
as §2

Data set [11] has as its system Rattus norvegicus. Briefly: AUC in Sprague-Dawley rat assessed as Colistin level at 15 mg/kg administered via intratracheal nebulization. Format: ADME, organism-based, Plasma. Set-up: dose 15 mg/kg, route endotracheal. As to conditions: in vivo, inhaled_or_intranasal. Summed up:
as §1

As usually defined, the Cmax is the maximum level reached in the sampled fluid or tissue. As a reminder, the Vdss is a proportionality between amount in the body and measured concentration, not a real space. Lower therefore signals little distribution into tissue. Broadly, the AUC is the area under the concentration-time curve, a measure of exposure. Take COLISTIMETHATE SODIUM: the t1/2 with Rattus norvegicus [1] was 21 min; with Rattus norvegicus [4] it was 22 min; with Rattus norvegicus [5] it was 35.5 min; in the data set on Rattus norvegicus [9], 63.6 min. The Cmax in the data set on Rattus norvegicus [2] worked out at 5600 ng/mL. The sequence also came in with a Vdss with Rattus norvegicus [3] of 0.33 L/kg. The AUC with Rattus norvegicus [6] amounted to 756 µg·min/mL; in the data set on Rattus norvegicus [8], 160 µg·min/mL; in the data set on Rattus norvegicus [10], 1079 µg·min/mL; with Rattus norvegicus [11], 607 µg·min/mL. For the same sequence, in the data set on Rattus norvegicus [7], the F worked out at 70%.
